# Columns and labels:
# [1] = AUC (0 to 6 hrs) in human systemic circulation with normal renal function at 2000 mg, po every 6 hrs measured after fifth dose by radioimmunoassay; assay type: ADME, organism-based; design: time < 6 hr, dose 2000 mg, route oral; details: plasma
# Method in brief: (§1)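 Six subjects with normal renal function took valacyclovir 2,000 mg orally every 6 h for 5 doses, fasting from 8 h before to 2 h after the fifth dose. Plasma was drawn at 0, 0.5, 1, 1.5, 2, 3, 4, 6 and 8 h. Acyclovir was measured by scintillation proximity radioimmunoassay (LLQ 14.1 ng/ml). Noncompartmental analysis gave AUC over 0–6 h, Cmax and tmax, with Cavg = AUCτ/τ.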
# [2] = Cmax in human CSF with chronic kidney disease at 1500 mg, po every 12 hrs measured after fifth dose by radioimmunoassay; assay type: ADME, organism-based, Cerebrospinal fluid; design: dose 1500 mg, route oral
# Method in brief: (§2)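 CKD subjects (n=3) received an oral dose every 12 h for 5 doses. CSF was drawn through an indwelling lumbar catheter predose and at 0.5, 1, 1.5, 2, 3, 4, 6, 8 and 12 h after the fifth dose. Acyclovir was quantified by automated scintillation proximity radioimmunoassay with a monoclonal antibody; the standard curve was 1.4–90 ng/ml and LLQ 14.1 ng/ml. Noncompartmental parameters were calculated over 0–12 h.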
# [3] = Cmax in human CSF with normal renal function at 2000 mg, po every 6 hrs measured after fifth dose by radioimmunoassay; assay type: ADME, organism-based, Cerebrospinal fluid; design: dose 2000 mg, route oral
# Method in brief: (§3)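 Normal-renal-function subjects (n=6) took an oral dose every 6 h for 5 doses. Serial lumbar-catheter CSF was collected on ice predose through 8 h after the last dose. Acyclovir was assayed by scintillation proximity radioimmunoassay validated for CSF (range 1.4–90 ng/ml; 1:10 dilution; LLQ 14.1 ng/ml). Cmax, tmax and AUCτ over 0–6 h were computed noncompartmentally.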
# [4] = AUC (0 to 12 hrs) in human CSF with chronic kidney disease at 1500 mg, po every 12 hrs measured after fifth dose by radioimmunoassay; assay type: ADME, organism-based; design: time < 12 hr, dose 1500 mg, route oral; method in brief: as §2
# [5] = Tmax in human CSF with normal renal function at 2000 mg, po every 6 hrs measured after fifth dose by radioimmunoassay; assay type: ADME, organism-based, Cerebrospinal fluid; method in brief: as §3
# [6] = Tmax in human CSF with chronic kidney disease at 1500 mg, po every 12 hrs measured after fifth dose by radioimmunoassay; assay type: ADME, organism-based, Cerebrospinal fluid; method in brief: as §2
# [7] = Tmax in human systemic circulation with chronic kidney disease at 1500 mg, po every 12 hrs measured after fifth dose by radioimmunoassay; assay type: ADME, organism-based; details: plasma
# Method in brief: (§4)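 Three chronic kidney disease subjects (CrCl ∼15 to 30 ml/min) took valacyclovir 1,500 mg orally every 12 h for 5 doses, fasting from 8 h before to 2 h after the fifth dose. Plasma was drawn at 0, 0.5, 1, 1.5, 2, 3, 4, 6, 8 and 12 h. Acyclovir was measured by scintillation proximity radioimmunoassay.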
# [8] = Drug level in human CSF with normal renal function at 2000 mg, po every 6 hrs measured after fifth dose by radioimmunoassay; assay type: ADME, organism-based; details: read-out: Drug uptake; method in brief: as §3
# [9] = Cmax in human systemic circulation with chronic kidney disease at 1500 mg, po every 12 hrs measured after fifth dose by radioimmunoassay; assay type: ADME, organism-based; design: dose 1500 mg, route oral; details: plasma; method in brief: as §4
# [10] = Drug level in human plasma with normal renal function at 2000 mg, po every 6 hrs measured after fifth dose by radioimmunoassay; assay type: ADME, organism-based; details: read-out: Drug uptake; method in brief: as §1
# [11] = Drug level in human CSF with chronic kidney disease at 1500 mg, po every 12 hrs measured after fifth dose by radioimmunoassay; assay type: ADME, organism-based; details: read-out: Drug uptake; method in brief: as §2
# [12] = Cmax in human systemic circulation with normal renal function at 2000 mg, po every 6 hrs measured after fifth dose by radioimmunoassay; assay type: ADME, organism-based; design: dose 2000 mg, route oral; details: plasma; method in brief: as §1
# [13] = AUC (0 to 12 hrs) in human systemic circulation with chronic kidney disease at 1500 mg, po every 12 hrs measured after fifth dose by radioimmunoassay; assay type: ADME, organism-based; design: dose 1500 mg, time < 12 hr, route oral; details: plasma; method in brief: as §4
# [14] = AUC (0 to 6 hrs) in human CSF with normal renal function at 2000 mg, po every 6 hrs measured after fifth dose by radioimmunoassay; assay type: ADME, organism-based; design: time < 6 hr, dose 2000 mg, route oral; method in brief: as §3
# [15] = Tmax in human systemic circulation with normal renal function at 2000 mg, po every 6 hrs measured after fifth dose by radioimmunoassay; assay type: ADME, organism-based; details: plasma; method in brief: as §1
# [16] = Drug level in human plasma with chronic kidney disease at 1500 mg, po every 12 hrs measured after fifth dose by radioimmunoassay; assay type: ADME, organism-based; details: read-out: Drug uptake; method in brief: as §4
# Homo sapiens [17] = assay: Drug level in human plasma with chronic kidney disease assessed as CMMG level at 1500 mg, po every 12 hrs measured after fifth dose by LC/MS; assay type: ADME, organism-based; details: in vivo, read-out: Drug uptake
# Method in brief: (§5)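 Three CKD adults (CrCl ~15–30 ml/min) fasted around the final dose. Lumbar intrathecal catheter CSF and EDTA venous blood were taken predose and at 0.5–8 h plus 12 h, then stored at −70°C. Metabolites in serum/CSF were measured by SPE with isotope-labelled internal standards, reversed-phase HPLC and positive-ion MRM MS.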
# Homo sapiens [18] = assay: Ratio of Cmax in human CSF to Cmax in human plasma with normal renal function assessed as CMMG level at 2000 mg, po every 6 hrs measured after fifth dose by LC/MS; assay type: ADME, organism-based
# Method in brief: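 For each normal-renal-function subject, the metabolite CSF Cmax was divided by the serum Cmax from samples taken 0–8 h after the fifth dose. Both were measured by LC/MS with isotope-labelled internal standards, and the ratio is given as mean ± SD.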
# Homo sapiens [19] = assay: Tmax in human CSF with chronic kidney disease assessed as CMMG level at 1500 mg, po every 12 hrs measured after fifth dose by LC/MS; assay type: ADME, organism-based, Cerebrospinal fluid; details: in vivo; method in brief: as §5
# Homo sapiens [20] = assay: Cmax in human systemic circulation with chronic kidney disease assessed as CMMG level at 1500 mg, po every 12 hrs measured after fifth dose by LC/MS; assay type: ADME, organism-based; design: dose 1500 mg, route oral; details: in vivo; method in brief: as §5
# Homo sapiens [21] = assay: AUC (0 to 12 hrs) in human CSF with chronic kidney disease assessed as CMMG level at 1500 mg, po every 12 hrs measured after fifth dose by LC/MS; assay type: ADME, organism-based; design: time < 12 hr, dose 1500 mg, route oral; details: in vivo; method in brief: as §5
# Homo sapiens [22] = assay: Cmax in human systemic circulation with normal renal function assessed as CMMG level at 2000 mg, po every 6 hrs measured after fifth dose by LC/MS; assay type: ADME, organism-based; design: dose 2000 mg, route oral; details: in vivo
# Method in brief: (§6)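 Six volunteers with normal renal function fasted from 8 h before to 2 h after the fifth dose. Intrathecal-catheter CSF and venous blood were sampled at 0–8 h and stored at −70°C. Noncompartmental Cmax, tmax and AUCτ (0–6 h) were derived; Cavg = AUCτ/τ.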
# Homo sapiens [23] = assay: AUC (0 to 6 hrs) in human systemic circulation with normal renal function assessed as CMMG level at 2000 mg, po every 6 hrs measured after fifth dose by LC/MS; assay type: ADME, organism-based, Plasma; design: dose 2000 mg, time < 6 hr, route oral; details: in vivo; method in brief: as §6
# Homo sapiens [24] = assay: Tmax in human CSF with normal renal function assessed as CMMG level at 2000 mg, po every 6 hrs measured after fifth dose by LC/MS; assay type: ADME, organism-based, Cerebrospinal fluid; details: in vivo; method in brief: as §6
# Homo sapiens [25] = assay: Drug level in human CSF with chronic kidney disease assessed as CMMG level at 1500 mg, po every 12 hrs measured after fifth dose by LC/MS; assay type: ADME, organism-based; details: in vivo, read-out: Drug uptake; method in brief: as §5
# Homo sapiens [26] = assay: Cmax in human CSF with chronic kidney disease assessed as CMMG level at 1500 mg, po every 12 hrs measured after fifth dose by LC/MS; assay type: ADME, organism-based, Cerebrospinal fluid; design: dose 1500 mg, route oral; details: in vivo; method in brief: as §5
# Homo sapiens [27] = assay: AUC (0 to 6 hrs) in human CSF with normal renal function assessed as CMMG level at 2000 mg, po every 6 hrs measured after fifth dose by LC/MS; assay type: ADME, organism-based; design: time < 6 hr, dose 2000 mg, route oral; details: in vivo; method in brief: as §6
# Homo sapiens [28] = assay: Tmax in human systemic circulation with normal renal function assessed as CMMG level at 2000 mg, po every 6 hrs measured after fifth dose by LC/MS; assay type: ADME, organism-based; details: in vivo; method in brief: as §6
# Homo sapiens [29] = assay: Drug level in human plasma with normal renal function assessed as CMMG level at 2000 mg, po every 6 hrs measured after fifth dose by LC/MS; assay type: ADME, organism-based; details: in vivo, read-out: Drug uptake; method in brief: as §6
# Homo sapiens [30] = assay: Cmax in human CSF with normal renal function assessed as CMMG level at 2000 mg, po every 6 hrs measured after fifth dose by LC/MS; assay type: ADME, organism-based, Cerebrospinal fluid; design: dose 2000 mg, route oral; details: in vivo; method in brief: as §6
# Homo sapiens [31] = assay: Ratio of Cmax in human CSF to Cmax in human plasma with chronic kidney disease assessed as CMMG level at 1500 mg, po every 12 hrs measured after fifth dose by LC/MS; assay type: ADME, organism-based
# Homo sapiens [32] = assay: Tmax in human systemic circulation with chronic kidney disease assessed as CMMG level at 1500 mg, po every 12 hrs measured after fifth dose by LC/MS; assay type: ADME, organism-based; details: in vivo; method in brief: as §5
# Homo sapiens [33] = assay: AUC (0 to 12 hrs) in human systemic circulation with chronic kidney disease assessed as CMMG level at 1500 mg, po every 12 hrs measured after fifth dose by LC/MS; assay type: ADME, organism-based; design: dose 1500 mg, time < 12 hr, route oral; details: in vivo; method in brief: as §5
# Homo sapiens [34] = assay: Drug level in human CSF with normal renal function assessed as CMMG level at 2000 mg, po every 6 hrs measured after fifth dose by LC/MS; assay type: ADME, organism-based; details: in vivo, read-out: Drug uptake; method in brief: as §6
smiles,measurement,setting,value
Nc1nc2c(ncn2COCCO)c(=O)[nH]1 [ACYCLOVIR],AUC at 6 h,[1],137 µM·h
same,Cmax,[2],16 µM
same,Cmax,[3],7.8 µM
same,AUC at 12 h,[4],159 µM·h
same,Tmax,[5],2.3 h
same,Tmax,[6],5.3 h
same,Tmax,[7],2 h
same,concentration at 6 h,[8],6.25 µM
same,Cmax,[9],82 µM
same,concentration at 6 h,[10],23 µM
same,concentration at 12 h,[11],13.3 µM
same,Cmax,[12],42 µM
same,AUC at 12 h,[13],577 µM·h
same,AUC at 6 h,[14],37 µM·h
same,Tmax,[15],2.1 h
same,concentration at 12 h,[16],48 µM
Nc1nc2c(ncn2COCC(=O)O)c(=O)[nH]1,concentration,Homo sapiens [17],12 µM
same,Ratio,Homo sapiens [18],0.025
same,Tmax,Homo sapiens [19],6.7 h
same,Cmax,Homo sapiens [20],15 µM
same,AUC,Homo sapiens [21],3.8 µM·h
same,Cmax,Homo sapiens [22],4.1 µM
same,AUC,Homo sapiens [23],17 µM·h
same,Tmax,Homo sapiens [24],1.8 h
same,concentration,Homo sapiens [25],0.31 µM
same,Cmax,Homo sapiens [26],0.37 µM
same,AUC,Homo sapiens [27],0.42 µM·h
same,Tmax,Homo sapiens [28],3.3 h
same,concentration,Homo sapiens [29],2.9 µM
same,Cmax,Homo sapiens [30],0.095 µM
same,Ratio,Homo sapiens [31],0.025
same,Tmax,Homo sapiens [32],4.3 h
same,AUC,Homo sapiens [33],148 µM·h
same,concentration,Homo sapiens [34],0.07 µM
